Screening data as filed in PubChem.
Hits are enriched below; roughly 3% of the tested compounds scored in any of these assays.
S1P1 ag-PAM = activates or potentiates agonism at human S1P1 receptor. P21453. S1P1 CRE-bla cells, forskolin, beta-lactamase FRET, potentiator mode; S1P1 agonist co-added at EC20, 2 nM; 100% = saturating reference agonist, 0% = basal. activation, % at 9.5 µM. 56,000 compounds, 0.57% hits;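 active = activation above a cutoff set at the mean activation of all tested compounds plus 3 SD, cut at about 54% in these data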;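 note: forskolin at 4 µM as EC80 and the EC20 agonist is SEW2871; 100% = SEW2871 at its EC100 plus forskolin at EC80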
Target sequence (P21453 whole entry, looked up): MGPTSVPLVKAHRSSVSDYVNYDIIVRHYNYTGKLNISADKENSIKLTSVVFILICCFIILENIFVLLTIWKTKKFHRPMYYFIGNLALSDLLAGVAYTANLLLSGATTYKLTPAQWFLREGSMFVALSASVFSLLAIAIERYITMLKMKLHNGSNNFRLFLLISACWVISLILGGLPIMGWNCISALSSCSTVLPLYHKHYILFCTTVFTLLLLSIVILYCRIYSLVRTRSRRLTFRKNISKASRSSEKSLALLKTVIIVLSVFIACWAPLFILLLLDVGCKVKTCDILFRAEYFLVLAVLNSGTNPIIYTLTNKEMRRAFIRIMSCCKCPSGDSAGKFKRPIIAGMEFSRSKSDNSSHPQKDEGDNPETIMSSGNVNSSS
5HT1a antag = antagonists of human 5-HT1a serotonin receptor | P08908 | CHO 5-HT1a Ga15 NFAT-bla reporter, antagonist mode | inhibition, % at 10 µM | 62,000 compounds, 0.68% hits | AID 612;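 active = inhibition above the mean of all tested compounds plus 3 SD, cut at about 43% in these data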;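 note: receptor stimulated by 5-CT agonist at 100 nM near EC80; beta-lactamase reporter measured by ratiometric fluorescence of a cleavable substrate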
5HT1a ag = 5-HT1a (human) receptor agonism; P08908; CHO 5-HT1a Ga15 NFAT-bla reporter, FRET ratio; 0% basal, 100% maximal reference agonist; activation, % at 10 µM; 65,000 compounds, 0.56% hits;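 active = activation above the screen-wide mean activation plus 3 SD, cut at about 19% in these data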;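 note: 0% = DMSO wells and 100% = 5-CT at EC100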
5HT1E antag = 5-HT1E (human) receptor antagonism. P28566. CHO 5-HT1E Ga15 NFAT-bla reporter, FRET, antagonist. inhibition, % at 6 µM. 65,000 compounds, 0.99% hits;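 active = inhibition above a set limit, the mean inhibition across every tested compound plus 3 SD, cut at about 29% in these data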;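 note: signal is the 460 over 535 nm emission ratio of beta-lactamase substrate; 0% = agonist plus DMSO wells and 100% = wells without agonist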
HTR1E agonist = activates the human 5-HT1E serotonin receptor. P28566. CHO 5-HT1E Ga15 NFAT-bla reporter, FRET; 0% DMSO wells, 100% control agonist wells. activation, % at 6 µM. 65,000 compounds, 0.69% hits. AID 574;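 active = activation above a set limit, the screen-wide mean activation plus 3 SD, cut at about 8.5% in these data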;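 note: 100% = positive control agonist at 1 µM giving full maximal response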
S1P3 ag = activates the human S1P3 receptor | S1P3 NFAT-BLA reporter cells, agonism, FRET ratio; relative to 1 µM S1P, basal subtracted | 60,000 compounds, 0.1% hits | Q99500 | activation, % at 4.5 µM | AID 373;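 active = activation above the screen-wide mean plus 3 SD, cut at about 4.5% in these data, passing the limit was not always enough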
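Benchmarks: high control 1 µM S1P / System: stable CHO line with human S1P3, Gα16, NFAT-BLA reporter / Dosing: single compound concentration, 4.5 µM final / Timing: 4 h compound at 37 °C, 2 h substrate at RT / Measured by: FRET β-lactamase substrate fluorescence, excitation 405 nm, 460/535 nm emission ratio, background-subtracted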
Starred values were filed as active, the others as inactive; · = no result given.

SMILES | S1P1 ag-PAM | 5HT1a antag | 5HT1a ag | 5HT1E antag | HTR1E agonist | S1P3 ag
CCC(=O)N1CCN(c2nc(C)nc3sc(C)c(C)c23)CC1 | -2 | 4 | -1 | 4 | 0 | -1
O=C(c1ccccc1)c1ccc(C(=O)N2CCN(c3ccc(F)cc3)CC2)o1 | 3 | -5 | -1 | -7 | -1 | -2
CCOC(=O)N1CCN(C(=O)c2ccc(Cn3c(=S)[nH]c4cc5c(cc4c3=O)OCO5)cc2)CC1 | · | -4 | 6 | 29* | -1 | ·
CCN(CC)c1ccc2cc(-c3nc4ccccc4n3C)c(=O)oc2c1 | 38 | 54* | 16 | 82* | 7 | 0
O=C(O)C1C2C=CC(C2)C1C(=O)NCCc1cccc(Cl)c1 (configuration not stated) | · | 0 | 8 | 8 | 12* | 0
COc1cc(Cl)c(C)cc1NC(=O)COC(=O)c1cnc(C)cn1 | 16 | 4 | -3 | -1 | 0 | -1
O=C(Nc1nnc(C2CC2)o1)c1ccc(S(=O)(=O)N2CCCc3ccccc32)cc1 | -4 | 0 | -2 | 1 | 0 | -1
CC1CCc2ccccc2N1C(=O)c1cccs1 (configuration not stated) | 0 | 9 | 0 | -3 | 0 | -2
CCOC(=O)COc1cccc2c(=O)n(CC(=O)NCc3ccc4c(c3)OCO4)ccc12 | 16 | 6 | 2 | 47* | 1 | 0
O=C(CCCCCC(=O)N(CCO)CCO)N(CCO)CCO | 0 | -4 | 0 | -4 | 0 | -1
CCCNC(=O)Nc1cc(C)on1 | 8 | -6 | 257* | 5 | 1 | 0
COc1cc(C(=O)N2CCN(c3cc(Cl)ccc3Cl)CC2)cc(OC)c1OC | 0 | 22 | 0 | 64* | 0 | -1
Cc1ccccc1S(=O)(=O)Cc1ccc(C(=O)N2CCN(c3cccc(C)c3C)CC2)o1 | 29 | 16 | 2 | 22 | 32* | -2
Cc1ccc(Cl)cc1N1CCN(C(=O)CCS(=O)(=O)c2cccc3nonc23)CC1 | · | -5 | -2 | 5 | 0 | ·
CCCn1c(=O)c2ccccc2n2c(SCN3C(=O)c4ccccc4C3=O)nnc12 | -18 | 11 | -2 | 1 | 0 | -1
COc1cccc(CNC(=O)c2nnn(CC(=O)Nc3ccc(C)c(C)c3)c2N)c1 | · | 4 | 1 | 3 | -1 | ·
N=c1n(CCN2CCCCC2)c2ccccc2n1CC(O)COc1ccccc1 (configuration not stated) | -15 | 49* | -1 | -9 | 0 | 0
Cc1nn2c(C(F)(F)F)cc(-c3ccc(Cl)cc3)nc2c1C(=O)N1CCOCC1 | -9 | -7 | -4 | -7 | 38* | -2
COc1cccc(CNCc2ccccn2)c1OC | -13 | -10 | -1 | 2 | 11* | -1
CN(C)CC(C(=O)c1ccccc1)c1ccccc1 (configuration not stated) | 82 | 76* | -5 | 74* | 0 | -1
CN1/C(=C/C(=O)c2nc(S(C)(=O)=O)ncc2Cl)C(C)(C)c2ccccc21 | 110* | 62* | -3 | 51* | 1 | -2
COc1cccc(N2CCN(c3ncnc4c3[nH]c3ccccc34)CC2C)c1 (configuration not stated) | 127 | · | 4 | 91* | 0 | -4
CCOC(=O)c1ccc(N=c2sc(C(=O)OC)cc(=O)n2Cc2ccco2)cc1 | 31 | 30 | -2 | 12 | 0 | -1
COc1ccc(NCC(=O)Nc2ccc(Cl)cc2C)c(OC)c1 | 52 | 12 | -5 | -7 | 0 | 0
COc1cccc(C2NC(=O)NC(C)=C2C(=O)OCCSC)c1OC (configuration not stated) | -7 | 0 | 2 | -2 | 1 | 0
SMILES | S1P1 ag-PAM | 5HT1a antag | 5HT1a ag | 5HT1E antag | HTR1E agonist | S1P3 ag
Brc1ccc2[nH]c3nc(SCCN4CCOCC4)nnc3c2c1 | -67 | 3 | 0 | 36* | 0 | 1
Nc1nnc(SCCOc2ccc(Br)cc2)s1 | 16 | 7 | 0 | 0 | 0 | -1
O=C1c2ccccc2C(O)N1Cc1ccco1 (configuration not stated) | 20 | 4 | 0 | 19 | 0 | 23
CC1=CC(C)(C)N(C(=O)c2ccc(F)cc2)c2cc3c(cc21)OCO3 | 13 | 43* | -5 | -4 | -1 | 0
COc1ccccc1Oc1cc(C#N)c(C#N)cc1-n1nnc2ccccc21 | 15 | 49* | 0 | 7 | -1 | 20*
O=C(O)Cn1c(P(=O)(O)c2ccccc2)nc2ccccc21 | -18 | -4 | -4 | -5 | 0 | 0
CSC1=C(C#N)C(c2ccc(Cl)cc2)C2=C(CC(C)(C)CC2=O)N1 (configuration not stated) | 29 | 7 | -3 | -15 | 1 | -2
[O-][N+]1=c2ccc(Nc3ccccc3)cc2=NC12CCCCC2 | 34 | 55* | -3 | 30* | 0 | -2
Cc1ccc(C)c(-n2nnnc2Sc2nnnn2-c2ccccc2)c1 | 56 | 46* | -1 | 25 | -1 | -1
COc1cc(NC(=O)CSc2nnc(C)s2)cc(OC)c1 | 5 | -6 | -2 | 2 | 0 | -1
COC(=O)c1c(C)n(-c2ccc(OC)cc2)c2ccc(O)cc12 | 66* | 35 | 0 | 6 | 0 | -1
CCOC(=O)Nc1ccc2c(c1)ncn2C1CCCCC1 | 7 | 17 | 1 | 19 | 39* | 0
CC(=O)CC(=O)Nc1ccccc1NC(C)=O | -4 | -3 | -4 | -2 | 1 | -1
CCOc1cc(CN2CCN(c3cccc(C(F)(F)F)c3)CC2)ccc1O | · | 33 | 20* | 9 | 8 | 0
COc1ccc(-c2noc(-c3ccccc3C(=O)Nc3cccc(OC)c3)n2)cc1 | 14 | 37 | 0 | -7 | -1 | -1
CCN1CCN(C(CNC(=O)c2ccc3c(c2)OCO3)c2cccnc2)CC1 (configuration not stated) | -18 | -2 | -2 | -2 | 1 | -1
CC1=C(C#N)C(NC(=O)c2ccco2)(C(F)(F)F)C(=O)N1 (configuration not stated) | -43 | -6 | 0 | 15 | 12* | -1
